Plk1 PBD FP – Plk1 polo box domain binding inhibitors, primary screen, biochemical, fluorescence polarization; Serine/threonine-protein kinase PLK1 (Homo sapiens), P53350; actives 0.13% (n = 97,000); inhibition, %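 (tested at about 20 µM)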; Plk1 PBD phosphopeptide binding; in the data active = inhibition above about 34%, passing the limit was not always enough
PLK1 kinase inh – human PLK1 kinase inhibitors, primary screen, biochemical, TR-FRET | AID 619, 2007 | recombinant PLK1 kinase, TR-FRET peptide phosphorylation | inhibition, % at 10 µM | actives 0.53% (n = 97,000);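 active = inhibition of 50% or more in the single-concentration screen; inactive = inhibition below 50%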
Rev-RRE block – HIV-1 Rev-RRE binding inhibitors, primary screen, biochemical, FRET, protein-RNA interaction; P05866; Rev peptide-RRE RNA binding; inhibition, % at 8 µM; actives 0.79% (n = 97,000);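 active = inhibition above the screen-wide mean plus 3 SD, cut at about 35% in these data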
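Material: labelled RRE RNA duplex and labelled Rev peptide / Buffer or medium: HEPES pH 7.5 salt buffer with EDTA / Compound dosing: single point, 8 µM final nominal compound concentration / Benchmarks: DMSO low control, neomycin B high control / Timing: 5 min preincubation and 15 min binding, 25 °C / Technique: FRET fluorescence readout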
FAK blocker – FAK kinase inhibitors, primary screen, biochemical. Focal adhesion kinase 1 (Homo sapiens), Q05397. biochemical FAK kinase activity assay. inhibition, %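 (tested at 7 µM)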. actives 0.84% (n = 97,000). AID 727, 2007; in the data active = inhibition above about 19%
Target sequence (Q05397 whole entry, looked up): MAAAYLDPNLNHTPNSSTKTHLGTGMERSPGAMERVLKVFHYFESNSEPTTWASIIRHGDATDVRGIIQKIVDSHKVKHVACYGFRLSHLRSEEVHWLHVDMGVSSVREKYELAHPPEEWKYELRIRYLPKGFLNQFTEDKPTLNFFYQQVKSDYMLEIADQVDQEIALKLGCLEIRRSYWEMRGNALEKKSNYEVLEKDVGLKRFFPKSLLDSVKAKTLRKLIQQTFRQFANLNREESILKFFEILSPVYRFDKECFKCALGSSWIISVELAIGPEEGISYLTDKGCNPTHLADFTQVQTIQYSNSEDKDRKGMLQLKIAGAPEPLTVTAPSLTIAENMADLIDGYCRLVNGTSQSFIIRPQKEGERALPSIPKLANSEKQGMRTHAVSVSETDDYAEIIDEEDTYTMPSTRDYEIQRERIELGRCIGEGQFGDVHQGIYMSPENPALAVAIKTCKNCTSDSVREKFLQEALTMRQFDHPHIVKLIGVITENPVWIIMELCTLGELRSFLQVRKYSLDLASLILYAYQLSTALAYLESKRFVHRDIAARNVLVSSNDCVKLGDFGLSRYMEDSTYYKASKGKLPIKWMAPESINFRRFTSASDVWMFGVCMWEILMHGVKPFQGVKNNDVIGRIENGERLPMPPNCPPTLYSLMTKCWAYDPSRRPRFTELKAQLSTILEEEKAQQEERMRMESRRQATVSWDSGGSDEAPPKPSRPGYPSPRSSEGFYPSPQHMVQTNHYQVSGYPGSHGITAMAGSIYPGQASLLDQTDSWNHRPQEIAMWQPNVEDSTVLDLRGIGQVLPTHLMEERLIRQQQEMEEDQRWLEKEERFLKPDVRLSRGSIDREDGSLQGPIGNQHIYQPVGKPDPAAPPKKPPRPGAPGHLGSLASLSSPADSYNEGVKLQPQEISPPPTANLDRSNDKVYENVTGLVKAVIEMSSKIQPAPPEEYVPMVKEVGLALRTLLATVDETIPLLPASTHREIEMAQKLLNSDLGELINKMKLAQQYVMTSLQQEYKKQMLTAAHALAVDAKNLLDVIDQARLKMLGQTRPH
F-actin modifier – modifiers of F-actin cytoskeleton organization, primary screen, imaging, HUVEC, phalloidin staining, high-content imaging; HUVEC TNFa F-actin phalloidin imaging; inhibition, % at 2 µM; actives 0.18% (n = 91,000); AID 836, 2007;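 active = inhibition above the batch mean plus 3 SD and confirmed as a hit by visual image inspection, cut at about 30% in these data, passing the limit was not always enough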
E-sel TNF inh – E-selectin induction blockers in HUVEC – imaging, immunofluorescence, high content, primary screen; inhibition, % at 2 µM; actives 0.71% (n = 120,000); HUVEC TNFa-induced E-selectin immunofluorescence; AID 1246, 2008;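 active = inhibition above the batch mean plus 3 SD, and confirmed as a hit on visual image review, cut at about 43% in these data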
A number is an active result; n = inactive; x = no result shown; [ ] = another dose, or the depositor's remark. A selection: hits, their analogues and other compounds. The true share with any hit is near 2.2%.

SMILES	Plk1 PBD FP	PLK1 kinase inh	Rev-RRE block	FAK blocker	F-actin modifier	E-sel TNF inh
COc1cc(CN2CCNC(=O)C2CC(=O)O)cc(OC)c1 (stereo unspecified)	x	x	x	x	x	n
Cc1cccc(NC(=O)Nc2cccc(C#N)c2)n1	x	x	x	x	x	n
CNc1ccc(Br)cc(C(=O)/C=C/c2cccc(OC)c2OC)c1=O	n	n	65	n	n	n
COC(=O)c1ccc(C(=O)OC)c(NC(=O)CN(c2ccccc2)S(=O)(=O)N(C)C)c1	x	x	x	x	x	n
CCC(C)NC(=O)c1ccccc1-c1nc2ccccc2[nH]1 (stereo unspecified)	x	x	x	x	x	n
COC(=O)c1c(NC(NC(=O)c2ccccc2)(C(F)(F)F)C(F)(F)F)sc2c1CCN(C)C2	x	x	x	x	x	n
O=C(NCC1CCCO1)/C(=C\c1ccc(Cl)cc1)NC(=O)c1ccccc1 (stereo unspecified)	n	n	n	n	n	n
O=C(Nc1ccccc1-c1nc2ccccc2[nH]1)c1sc2ccccc2c1Cl	x	x	x	x	x	n
Cc1ccc(-n2nnc3c(=O)n(Cc4cccc(C)c4)cnc32)cc1	n	n	n	n	n	n
[O-][n+]1onc2c1C(N1CCOCC1)CCC2N1CCOCC1 (stereo unspecified)	n	n	n	n	n	82
CCN1C(=O)/C(=C/C=C2/SCCN2C)SC1=S	n	n	129.2[fluorescence artefact?]	n	n	n
COc1cc(NC(=O)Cc2nn(C)c(=O)c3ccccc23)cc(OC)c1OC	n	n	n	n	n	50.1
CCc1ccc(/C(C)=N\Nc2ccc([N+](=O)[O-])cc2)cc1	n	n	52.0	n	n	n
CCN(CC)c1ccc2cc(-c3nnc(-c4ccccc4)o3)c(=O)oc2c1	n	n	141.4[fluorescence artefact?]	n	n	n
CCOc1ccc(C(F)(F)F)cc1NC(C)=O	n	n	n	n	n	x
Cn1c(CCNC(=O)c2ccco2)nc2cc(NC(=O)C3CCCCC3)ccc21	n	n	n	n	n	n
CCc1n[nH]c2c1C(=O)CC(C)(C)C2	n	n	n	n	n	53.9
O=c1cc(N2CCCC2)[nH]c(=O)n1-c1ccc(Cl)cc1	n	n	n	n	n	n
O=C(Nc1cc(Cl)cc(Cl)c1)c1cnn2cccnc12	n	n	n	n	n	n
CN1CCCN(S(=O)(=O)c2cccc(Cl)c2Cl)CC1	x	x	x	x	x	94.3
CCn1ncc(/C=N\NC(=O)Cc2ccc([N+](=O)[O-])cc2)c1C	x	x	x	x	x	n
Cc1c(Nc2cc(Cl)c3nonc3c2[N+](=O)[O-])c(=O)n(-c2ccccc2)n1C	x	x	x	x	x	99.9
COc1ccc(Cl)cc1NC(=O)CN(C)CC(=O)Nc1ccc(C)cc1Br	x	x	x	x	x	n
Oc1ccccc1C1=Nc2ncnn2C(c2ccccc2)C1 (stereo unspecified)	x	x	x	x	x	96.5
COc1ccc(-c2nnc(SCC(=O)N3CCCC3)o2)cc1OC	n	n	n	n	x	n
SMILES	Plk1 PBD FP	PLK1 kinase inh	Rev-RRE block	FAK blocker	F-actin modifier	E-sel TNF inh
C=CCc1c(C)[nH]c2c(OC)cccc2c1=S	x	x	x	x	x	n
CCn1c(COc2ccc(=O)n(-c3ccccc3)n2)n[nH]c1=S	x	x	x	x	x	n
CCn1nc(-c2ccccc2)c2nc3ccccc3nc21	n	n	89.9[fluorescence artefact?]	n	n	n
Cc1ccc(C(=O)N2CCN(c3cc(=O)[nH]nc3-c3ccccc3)CC2)cc1	n	n	n	n	n	n
N#Cc1c(Sc2ncc(C(F)(F)F)cc2Cl)nsc1C/C=N\OCc1ccccc1Br	n	n	69	n	n	n
COCCNC(=O)c1cn(C)c2ccc(S(=O)(=O)N(C)C3CCCCC3)cc2c1=O	n	62	n	n	x	x
Cc1[nH]nc2c1C(=O)CC(C)(C)C2	n	n	n	n	n	n
CCOC(=O)c1sc2cc([N+](=O)[O-])cc(SCC(C)C)c2c1N	n	n	61.7	n	n	n
O=C(c1ccco1)N1CCN=C1SCc1cccnc1	n	n	n	n	n	n
COc1cc(C)c(CNc2ccc(OC)c(OC)c2)cc1C	n	n	40	n	n	x
Cc1ccc(C(=O)CC(C(=O)O)c2cn(CCC#N)c3ccccc23)cc1 (stereo unspecified)	n	n	n	n	n	n
CCOC(=O)c1cccc(NC(=O)CSc2nnc(C3CCCCC3)n2C)c1	n	n	n	n	n	n
CCOC(=O)N1CCN(S(=O)(=O)c2ccc3c(c2)oc(=O)n3C)CC1	n	n	40.7	n	n	n
C/C(=N\Nc1ccc([N+](=O)[O-])cc1)c1ccc(-n2nncc2C)cc1	x	x	x	x	x	n
CCOCC(=O)Nc1nnc(SCCOC)s1	n	51.5	n	n	n	n
Cc1ccc(-c2cc(C(=O)NCc3ccccn3)c3ccccc3n2)cc1C	n	n	n	n	n	n
COC(=O)CSc1nnc(-c2ccncc2)o1	n	n	n	n	n	n
CC1C/C(=N/O)C(C)CN1 (stereo unspecified)	n	53.1	n	n	n	n
CCCCN(C(=O)CN1CCOCC1)c1c(N)n(CC(C)C)c(=O)[nH]c1=O	x	x	x	x	x	n
O=C(Nc1cccn2ncnc12)c1ccc(Cl)cc1	n	n	n	n	n	43.1
CCc1nnc(NC(=O)C2c3ccccc3Oc3ccccc32)s1	n	n	n	n	46.4	n
CCOC(=O)N1CCN(C(=O)COc2cccc3c2CCN(Cc2cccc(C)c2)C3=O)CC1	x	x	x	x	x	69
CCc1ccc(C2C(C#N)=C(N)SC(N)=C2C#N)s1	x	x	x	x	x	n
CCCOc1ccc(/C(O)=C2/C(=O)C(=O)N(CCCn3ccnc3)C2c2ccco2)cc1 (stereo unspecified)	n	n	n	n	n	100.0
CCOC(=O)c1ccc(NC(=O)CCc2nc(-c3ccc(C)cc3)no2)cc1	n	64	n	n	n	n
SMILES	Plk1 PBD FP	PLK1 kinase inh	Rev-RRE block	FAK blocker	F-actin modifier	E-sel TNF inh
c1ccc(-c2cn3nc4c(nc3n2)CCCC4)cc1	n	n	48	n	n	n
Cc1cccc(S(=O)(=O)c2c(N)n(Cc3ccco3)c3nc4ccccc4nc23)c1	n	n	74.1	n	n	n
COc1ccc(-c2nc(CN3CCC(C(=O)N4CCc5ccccc54)CC3)c(C)o2)cc1OC	n	61	n	n	x	x
O=C(COc1ccc(-c2nnco2)cc1)NCc1ccccc1Cl	x	x	x	x	x	77.0
CCc1ccccc1NC(=O)c1ccc(CN2CCC(Cc3ccccc3)CC2)cc1	n	n	n	n	n	n
CCc1ccc(N(CC(=O)Nc2ccccc2C(=O)N2CCOCC2)S(C)(=O)=O)cc1	x	x	x	x	x	n

From PubChem BioAssay
